ChEMBL document CHEMBL4689842, “EUbOPEN Chemogenomics Library wave 1” (2021)

System: U2OS
Assay: Multiplex assay against U2OS
Type: toxicity, cell-based
Settings: human
Summary of the method: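 On a CQ1 microscope at 37°C and 5% CO2, live cells were imaged after compound addition. They had been stained at seeding with Hoechst33342, BioTracker Green Microtubule Cytoskeleton Dye, MitoTracker Red and Annexin V Alexa Fluor 680. CellPathfinder machine-learning gating assigned cells to Hoechst high-intensity objects or normal cells, normal cells to healthy, pyknosed or fragmented nuclei, and pyknosed cells to mitotic or apoptotic. Tubulin, mitochondrial-mass and membrane-permeability phenotypes are per cents of healthy-nucleus cells.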

[1] = 12 h, 1 µM, compound concentration 1 uM, replicate 1
[2] = 12 h, 1 µM, compound concentration 1 uM, replicate 2
[3] = 12 h, 10 µM, compound concentration 10 uM, replicate 1
[4] = 12 h, 10 µM, compound concentration 10 uM, replicate 2
[5] = 24 h, 1 µM, compound concentration 1 uM, replicate 1
[6] = 24 h, 1 µM, compound concentration 1 uM, replicate 2
[7] = 24 h, 10 µM, compound concentration 10 uM, replicate 1
[8] = 24 h, 10 µM, compound concentration 10 uM, replicate 2
[9] = 48 h, 1 µM, compound concentration 1 uM, replicate 1
[10] = 48 h, 1 µM, compound concentration 1 uM, replicate 2
[11] = 48 h, 10 µM, compound concentration 10 uM, replicate 1
[12] = 48 h, 10 µM, compound concentration 10 uM, replicate 2

Structure (SMILES): Cc1cn(-c2cc(NC(=O)c3ccc(C)c(Nc4nccc(-c5cccnc5)n4)c3)cc(C(F)(F)F)c2)cn1 [NILOTINIB]
- Population Apoptotic (%) [1]: 46%
- Population Fragmented Nuclei (%) [1]: 14%
- Population Healthy Nuclei (%) [1]: 69%
- Population Hoechst High Intensity Objects (%) [1]: 8%
- Population Membrane Permeable-Phenotype (%) [1]: 10%
- Population Mitochondria Different-Phenotype (%) [1]: 77%
- Population Mitotic Cells (%) [1]: 53%
- Population Normal (%) [1]: 91%
- Population Pyknosed Nuclei (%) [1]: 16%
- Population Tubulin-Different-Phenotype (%) [1]: 94%
- Total Cell Count [1]: 134
- Population Apoptotic (%) [2]: 25%
- Population Fragmented Nuclei (%) [2]: 1%
- Population Healthy Nuclei (%) [2]: 86%
- Population Membrane Permeable-Phenotype (%) [2]: 1%
- Population Mitochondria Different-Phenotype (%) [2]: 18%
- Population Mitotic Cells (%) [2]: 75%
- Population Pyknosed Nuclei (%) [2]: 11%
- Population Tubulin-Different-Phenotype (%) [2]: 10%
- Total Cell Count [2]: 66
- Population Apoptotic (%) [3]: 86%
- Population Fragmented Nuclei (%) [3]: 45%
- Population Healthy Nuclei (%) [3]: 20%
- Population Hoechst High Intensity Objects (%) [3]: 49%
- Population Membrane Permeable-Phenotype (%) [3]: 30%
- Population Mitochondria Different-Phenotype (%) [3]: 89%
- Population Mitotic Cells (%) [3]: 13%
- Population Normal (%) [3]: 50%
- Population Pyknosed Nuclei (%) [3]: 33%
- Population Tubulin-Different-Phenotype (%) [3]: 93%
- Total Cell Count [3]: 185
- Population Apoptotic (%) [4]: 33%
- Population Fragmented Nuclei (%) [4]: 18%
- Population Healthy Nuclei (%) [4]: 72%
- Population Hoechst High Intensity Objects (%) [4]: 7%
- Population Membrane Permeable-Phenotype (%) [4]: 4%
- Population Mitochondria Different-Phenotype (%) [4]: 61%
- Population Mitotic Cells (%) [4]: 66%
- Population Normal (%) [4]: 92%
- Population Pyknosed Nuclei (%) [4]: 9%
- Population Tubulin-Different-Phenotype (%) [4]: 63%
- Total Cell Count [4]: 73
- Population Apoptotic (%) [5]: 55%
- Population Fragmented Nuclei (%) [5]: 12%
- Population Healthy Nuclei (%) [5]: 66%
- Population Hoechst High Intensity Objects (%) [5]: 6%
- Population Membrane Permeable-Phenotype (%) [5]: 14%
- Population Mitochondria Different-Phenotype (%) [5]: 73%
- Population Mitotic Cells (%) [5]: 44%
- Population Normal (%) [5]: 93%
- Population Pyknosed Nuclei (%) [5]: 20%
- Population Tubulin-Different-Phenotype (%) [5]: 92%
- Total Cell Count [5]: 135
- Population Apoptotic (%) [6]: 40%
- Population Fragmented Nuclei (%) [6]: 14%
- Population Healthy Nuclei (%) [6]: 79%
- Population Hoechst High Intensity Objects (%) [6]: 5%
- Population Membrane Permeable-Phenotype (%) [6]: 2%
- Population Mitochondria Different-Phenotype (%) [6]: 20%
- Population Mitotic Cells (%) [6]: 60%
- Population Normal (%) [6]: 94%
- Population Pyknosed Nuclei (%) [6]: 5%
- Population Tubulin-Different-Phenotype (%) [6]: 12%
- Total Cell Count [6]: 67
- Population Apoptotic (%) [7]: 85%
- Population Fragmented Nuclei (%) [7]: 60%
- Population Healthy Nuclei (%) [7]: 16%
- Population Hoechst High Intensity Objects (%) [7]: 60%
- Population Membrane Permeable-Phenotype (%) [7]: 29%
- Population Mitochondria Different-Phenotype (%) [7]: 71%
- Population Mitotic Cells (%) [7]: 14%
- Population Normal (%) [7]: 39%
- Population Pyknosed Nuclei (%) [7]: 23%
- Population Tubulin-Different-Phenotype (%) [7]: 78%
- Total Cell Count [7]: 184
- Population Apoptotic (%) [8]: 0%
- Population Fragmented Nuclei (%) [8]: 12%
- Population Healthy Nuclei (%) [8]: 83%
- Population Hoechst High Intensity Objects (%) [8]: 2%
- Population Membrane Permeable-Phenotype (%) [8]: 1%
- Population Mitochondria Different-Phenotype (%) [8]: 42%
- Population Mitotic Cells (%) [8]: 100%
- Population Normal (%) [8]: 97%
- Population Pyknosed Nuclei (%) [8]: 4%
- Population Tubulin-Different-Phenotype (%) [8]: 30%
- Total Cell Count [8]: 93
- Population Apoptotic (%) [9]: 65%
- Population Fragmented Nuclei (%) [9]: 14%
- Population Healthy Nuclei (%) [9]: 67%
- Population Hoechst High Intensity Objects (%) [9]: 3%
- Population Membrane Permeable-Phenotype (%) [9]: 16%
- Population Mitochondria Different-Phenotype (%) [9]: 54%
- Population Mitotic Cells (%) [9]: 34%
- Population Normal (%) [9]: 96%
- Population Pyknosed Nuclei (%) [9]: 17%
- Population Tubulin-Different-Phenotype (%) [9]: 80%
- Total Cell Count [9]: 127
- Population Apoptotic (%) [10]: 25%
- Population Fragmented Nuclei (%) [10]: 4%
- Population Healthy Nuclei (%) [10]: 92%
- Population Hoechst High Intensity Objects (%) [10]: 5%
- Population Membrane Permeable-Phenotype (%) [10]: 6%
- Population Mitochondria Different-Phenotype (%) [10]: 18%
- Population Mitotic Cells (%) [10]: 75%
- Population Normal (%) [10]: 94%
- Population Pyknosed Nuclei (%) [10]: 3%
- Population Tubulin-Different-Phenotype (%) [10]: 24%
- Total Cell Count [10]: 64
- Population Apoptotic (%) [11]: 85%
- Population Fragmented Nuclei (%) [11]: 69%
- Population Healthy Nuclei (%) [11]: 10%
- Population Hoechst High Intensity Objects (%) [11]: 61%
- Population Membrane Permeable-Phenotype (%) [11]: 24%
- Population Mitochondria Different-Phenotype (%) [11]: 33%
- Population Mitotic Cells (%) [11]: 15%
- Population Normal (%) [11]: 38%
- Population Pyknosed Nuclei (%) [11]: 19%
- Population Tubulin-Different-Phenotype (%) [11]: 40%
- Total Cell Count [11]: 245
- Population Apoptotic (%) [12]: 11%
- Population Fragmented Nuclei (%) [12]: 15%
- Population Healthy Nuclei (%) [12]: 75%
- Population Hoechst High Intensity Objects (%) [12]: 4%
- Population Membrane Permeable-Phenotype (%) [12]: 8%
- Population Mitochondria Different-Phenotype (%) [12]: 20%
- Population Mitotic Cells (%) [12]: 88%
- Population Normal (%) [12]: 95%
- Population Pyknosed Nuclei (%) [12]: 9%
- Population Tubulin-Different-Phenotype (%) [12]: 25%
- Total Cell Count [12]: 132
